Results taken from ChEMBL document CHEMBL4033653, “Effect of 1,2,3-triazole salts, non-classical bioisosteres of miltefosine, on Leishmania amazonensis” (Bioorg Med Chem, 2017).

Key:
[1] = Selectivity index, ratio of CC50 for mouse peritoneal macrophages to IC50 for Leishmania amazonensis WHOM/BR/75/Josefa amastigotes transfected with green fluorescent protein
Outline: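 SI = CC50 for mouse peritoneal macrophages / GFP amastigote IC50. […] IC50: macrophages infected with GFP-expressing Josefa-strain parasites, treated with 0.78–100.0 µM for 72 h; fluorescence read at 485 nm excitation/528 nm emission. Three experiments in duplicate.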

[2] = tested on: Leishmania amazonensis; assay: Induction of apoptosis in Leishmania amazonensis IFLA/BR/1967/PH8 promastigotes assessed as early apoptotic population at 2.5 uM after 24 hrs by Annexin V-FITC/PI staining based flow cytometric analysis (reference value: 5.29%); type: functional
[3] = tested on: Leishmania amazonensis; assay: Induction of ROS accumulation in Leishmania amazonensis IFLA/BR/1967/PH8 promastigotes at 5 uM after 72 hrs by H2DCFDA staining-based fluorometric analysis relative to control; type: functional
Outline: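 WT exponential-phase promastigotes treated at 25 °C; adjusted to 2x10^7 cells in PBS, loaded with H2DCFDA 30 min dark at room temperature; fluorescence 485/528 nm versus untreated; three independent experiments.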

[4] = tested on: Leishmania amazonensis; assay: Antileishmanial activity against Leishmania amazonensis IFLA/BR/1967/PH8 amastigotes transfected with red fluorescent protein infected in murine macrophages after 72 hrs by fluorometric analysis; type: functional; conditions: IFLA/BR/1967/PH8, 72 h
Outline: (§1)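 Infected murine macrophages treated 0.78-100.0 µM for 72 h; fluorescence read at 540/600 nm for RFP parasites (PH8) and 485/528 nm for GFP parasites (Josefa strain); IC50 from three independent experiments in duplicate.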

[5] = tested on: Leishmania amazonensis; assay: Induction of apoptosis in Leishmania amazonensis IFLA/BR/1967/PH8 promastigotes assessed as late apoptotic population at 20 uM after 24 hrs by Annexin V-FITC/PI staining based flow cytometric analysis (reference value: 2.62%); type: functional
Outline: (§2)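 Exponential-phase WT promastigotes (1x10^7 cells/mL) cultured 24 h at 25 °C; stained annexin V-FITC plus PI, flow cytometry with 10,000 events gated on parasites; quadrant percentages; three independent experiments.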

[6] = tested on: Leishmania amazonensis; assay: Antileishmanial activity against Leishmania amazonensis IFLA/BR/1967/PH8 amastigotes infected in murine macrophages after 72 hrs by fluorometric analysis; type: functional; conditions: IFLA/BR/1967/PH8, 72 h
[7] = tested on: Leishmania amazonensis; assay: Induction of lipid inclusions in Leishmania amazonensis IFLA/BR/1967/PH8 promastigotes at 20 uM after 24 hrs by Nile Red satining-based spectrofluorometric analysis relative to control; type: functional
Outline: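 WT (PH8) promastigotes at 1x10^7 cells/mL in exponential phase, cultured 24 h at 25 °C with or without 2.5–20.0 µM. Parasites incubated with Nile Red, then fluorescence measured spectrofluorometrically. Reported as arbitrary fluorescence units versus untreated parasites, mean of three experiments run in triplicate.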

[8] = Selectivity index, ratio of CC50 for mouse peritoneal macrophages to IC50 for Leishmania amazonensis IFLA/BR/1967/PH8 amastigotes transfected with red fluorescent protein
Outline: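 SI = CC50 for mouse peritoneal macrophages / RFP amastigote IC50. […] IC50: macrophages infected with RFP-expressing PH8 parasites, treated with 0.78–100.0 µM for 72 h; fluorescence read at 540 nm excitation/600 nm emission. Three experiments in duplicate.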

[9] = tested on: Leishmania amazonensis; assay: Induction of apoptosis in Leishmania amazonensis IFLA/BR/1967/PH8 promastigotes assessed as early apoptotic population at 5 uM after 24 hrs by Annexin V-FITC/PI staining based flow cytometric analysis (reference value: 5.29%); type: functional; outline: as §2
[10] = tested on: Leishmania amazonensis; assay: Induction of apoptosis in Leishmania amazonensis IFLA/BR/1967/PH8 promastigotes assessed as necrotic population at 10 uM after 24 hrs by Annexin V-FITC/PI staining based flow cytometric analysis (reference value: 0.03%); type: functional; outline: as §2
[11] = tested on: Leishmania amazonensis; assay: Induction of mitochondrial membrane potential loss in Leishmania amazonensis IFLA/BR/1967/PH8 promastigotes at 2.5 uM after 24 hrs by JC-1 staining-based spectrofluorometric analysis relative to control; type: functional
Outline: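 Exponential-phase WT (PH8) promastigotes at 1x10^7 cells/mL, treated 24 h at 25 °C with 2.5–20.0 µM, then harvested, washed and loaded with JC-1. Fluorescence read at 485/528 and 540/600 nm; ΔΨm taken as the 600/528 ratio. Untreated control set to 100%. Positive control was FCCP 20.0 µM for 30 min. Three experiments in triplicate.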

[12] = tested on: Leishmania amazonensis; assay: Antileishmanial activity against Leishmania amazonensis WHOM/BR/75/Josefa amastigotes transfected with green fluorescent protein infected in murine macrophages after 72 hrs by fluorometric analysis; type: functional; outline: as §1
[13] = tested on: Leishmania amazonensis; assay: Antileishmanial activity against Leishmania amazonensis WHOM/BR/75/Josefa promastigotes transfected with green fluorescent protein after 72 hrs by MTT assay; type: functional
[14] = tested on: Leishmania amazonensis; assay: Antileishmanial activity against Leishmania amazonensis IFLA/BR/1967/PH8 promastigotes after 72 hrs by MTT assay; type: functional

CC(=O)[O-].CCCCCCCCCCn1cc(CO)[n+](C)n1
Ratio CC50/IC50 [1]: 144.9
Activity [2]: 30.6%
Activity [3]: 40.7%
IC50 [4]: 1000 nM
Activity [5]: 16.88%
IC50 [6]: 900 nM
fold change (FC) [7]: 2.5
Ratio CC50/IC50 [8]: 115.9
Activity [9]: 39.1%
Activity [10]: 2.18%
Activity [11]: 37.5%
IC50 [12]: 800 nM
IC50 [13]: 3300 nM
IC50 [14]: 2600 nM
